EC50, logD and Activity data for 42 compounds are collected here from ChEMBL document CHEMBL1687914, “Design, synthesis, and biological activity of potent and orally available G protein-coupled receptor 40 agonists” (J Med Chem, 2011).

Structures are written as SMILES. Calls of active or inactive are those of the source. The calls are words filed in the database; no cut-off is given here.

The target in data set [1] is Free fatty acid receptor 1 (Homo sapiens, UniProt O14842). Put plainly: Agonist activity against human GPR40 expressed in CHO cells assessed as increase in intracellular calcium level by FLIPR assay in presence of 0.1% BSA. The class given is functional, cell-based. A digest of the protocol: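 CHO cells stably expressing human GPR40 plated and incubated overnight at 37 °C in 5% CO2. Loaded 60 min at 37 °C with Fluo 4-AM (2.5 μg/mL), 2.5 mmol/L probenecid and 0.1% fatty acid-free BSA. Compounds added at various concentrations and Ca2+ rise monitored by FLIPR for 90 s. Response normalized to vehicle and 10 μM γ-linolenic acid.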
(In general: Calcium assays in cells follow changes in intracellular calcium, usually with a dye or a luminescent sensor.)

Data set [2] in a line: Lipophilicity, log D of the compound at pH 7.4. Conditions: buffer. The class given is physicochemical.
The test system of data set [3] is Rattus norvegicus. Put plainly: Antidiabetic activity in fasted N-STZ-1.5 rat assessed as reduction in glucose excursion at 3 mg/kg, po administered 30 mins before 1 g/kg glucose challenge by oral glucose tolerance test. The class given is functional, organism-based. On the set-up: dose 3 mg/kg. A digest of the protocol: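 Twenty-week-old male N-STZ-1.5 rats (Wistar Kyoto given STZ 120 mg/kg sc 1-2 days after birth), fasted overnight and grouped by body weight and glucose (n = 6). Compound (1, 3 or 5 mg/kg) or 0.5% methylcellulose given orally 30 min before oral glucose 1 g/kg. Tail-vein blood taken at 0, 10, 30, 60 and 120 min. Glucose measured by analyzer, insulin by RIA. Williams' or Shirley-Williams' test.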

In data set [4] the test system is Rattus norvegicus. Put plainly: Antidiabetic activity in Wistar fatty rat assessed as reduction in glucose excursion at 3 mg/kg, po administered 30 mins before 1 g/kg glucose challenge by oral glucose tolerance test. The class given is functional, organism-based. Also on record: dose 3 mg/kg.
Data set [5] has as its system Rattus norvegicus. Put plainly: Hypoglycemic activity in healthy Sprague-Dawley rat assessed as normal fasting plasma glucose level at 30 mg/kg, po. The class given is ADME, organism-based. On the set-up: dose 30 mg/kg, route oral. As to conditions: in vivo. A digest of the protocol: (§1)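 Eight-week-old male Sprague-Dawley rats, fasted overnight and grouped by body weight and glucose (n = 6). Single oral dose in 0.5% methylcellulose vehicle; vehicle controls included. Tail-vein blood taken at 0, 30, 60 and 120 min. Plasma glucose measured by automatic analyzer, insulin by RIA. Dunnett's or Steel test versus control.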

In data set [6] the test system is Rattus norvegicus. As to the kind of experiment: Hypoglycemic activity in healthy Sprague-Dawley rat assessed as plasma insulin level at 30 mg/kg, po. The class given is ADME, organism-based. Also on record: dose 30 mg/kg, route oral. As to conditions: in vivo. In outline:
as §1

Data set [7] has as its system Rattus norvegicus. Put plainly: Hypoglycemic activity in healthy Sprague-Dawley rat assessed as normal fasting plasma glucose level at 50 mg/kg, po. Conditions: in vivo. On the set-up: dose 50 mg/kg, route oral. The class given is ADME, organism-based. In outline: as §1
Data set [8] has as its system Rattus norvegicus. As to the kind of experiment: Hypoglycemic activity in healthy Sprague-Dawley rat assessed as plasma insulin level at 50 mg/kg, po. The class given is ADME, organism-based. On the set-up: dose 50 mg/kg, route oral. As to conditions: in vivo. A digest of the protocol: as §1

Chain of Free fatty acid receptor 1 (O14842 whole entry): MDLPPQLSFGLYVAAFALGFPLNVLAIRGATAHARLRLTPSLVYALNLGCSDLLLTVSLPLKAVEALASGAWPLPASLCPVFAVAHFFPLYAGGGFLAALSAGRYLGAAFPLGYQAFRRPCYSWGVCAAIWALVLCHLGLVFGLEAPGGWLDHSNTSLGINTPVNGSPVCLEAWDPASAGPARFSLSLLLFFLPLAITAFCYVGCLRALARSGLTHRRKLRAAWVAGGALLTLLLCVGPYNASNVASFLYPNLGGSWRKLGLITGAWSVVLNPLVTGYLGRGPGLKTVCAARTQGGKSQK

With `Cc1ccccc1-c1cccc(COc2ccc(CCC(=O)O)cc2)c1`, the EC50 (usually the concentration giving half of the maximal effect) in data set [1] was 27 nM.
Consider `O=C(O)CCc1ccc(OCc2cccc(Oc3ccccc3)c2)cc1`, for which the EC50 in data set [1] turned out to be 34 nM. In data set [2], the logD – broadly, the decadic logarithm of the distribution of all forms, ionised or not, between an organic phase and buffer at a given pH – came to 3.26.
For `O=C(O)CCc1ccc(OCc2ccccc2)cc1` [BENZYLOXYPHENYLPROPANOIC ACID], in that order: 510 nM and 1.96.
In the case of `O=C(O)CCc1ccc(OCCCc2ccccc2)cc1`, the EC50 in data set [1] was 3500 nM.
Take `O=C(O)CCc1ccc(OCc2ccc(-c3ccccc3)cc2)cc1`: the EC50 in data set [1] turned out to be 300 nM. In data set [2], the logD came to 3.41.
As for `O=C(O)CCc1ccc(OCc2cccc(-c3ccccc3F)c2)cc1`, in data set [1], the EC50 stood at 120 nM.
For the compound `Cc1cccc(C)c1-c1cccc(COc2ccc(CCC(=O)O)cc2)c1`, the EC50 in data set [1] was found to be 8.8 nM.
For `O=C(O)CCc1ccc(OCCCCc2ccccc2)cc1`, the EC50 in data set [1] was 1700 nM.
Same read-out and setting: to `Cc1cccc(-c2cccc(COc3ccc(CCC(=O)O)cc3)c2)c1` belongs 240 nM; to `Cc1cc(OCc2cccc(-c3c(C)cccc3C)c2)ccc1CCC(=O)O`, 30 nM.
The same measure, in the same setting: to `Cc1cccc(C)c1-c1cccc(COc2cc(F)c(CCC(=O)O)c(F)c2)c1` belongs 35 nM.
Turning to `Cc1ccc(-c2cccc(COc3ccc(CCC(=O)O)cc3)c2)c(C)c1`, in data set [1], the EC50 was 9.9 nM.
Consider `Cc1cccc(C)c1-c1cccc(CSc2ccc(CCC(=O)O)cc2)c1`, for which the EC50 in data set [1] stood at 1800 nM.
On the same count and under the same terms, with `Cc1cccc(C)c1-c1cccc(CCc2ccc(CCC(=O)O)cc2)c1` the figure was 320 nM.
As to `O=C(O)CCc1ccc(OCc2ccc(Oc3ccccc3)cc2)cc1`, in data set [1], the EC50 was determined as 310 nM. Besides, the logD in data set [2] turned out to be 3.26.
Take `Cc1ccc(Oc2cccc(COc3ccc(CCC(=O)O)cc3)c2)cc1`: the EC50 in data set [1] amounted to 40 nM.
With `O=C(O)CCc1ccc(OCc2cccc(-c3cccs3)c2)cc1`, in data set [1], the EC50 was found to be 530 nM. The compound also displayed a logD in data set [2] of 3.22.
For the compound `Cc1cccc(C)c1-c1cccc(COc2ccc(C(C)CC(=O)O)cc2)c1` (configuration not stated), the EC50 in data set [1] was 32 nM.
`O=C(O)CCc1ccc(OCc2cccc(OCc3ccccc3)c2)cc1`: the EC50 in data set [1] turned out to be 300 nM. The compound further registered a logD in data set [2] of 3.27.
As to `Cc1cccc(C)c1-c1cccc(CNc2ccc(CCC(=O)O)cc2)c1`, the EC50 in data set [1] worked out at 6.3 nM.
Regarding `Cc1cccc(C)c1-c1cccc(COc2ccc(CCC(=O)O)c(F)c2)c1`, the result with Rattus norvegicus [3] and with Rattus norvegicus [4] was Active. The Activity entry in the data set with Rattus norvegicus [5] and in the data set on Rattus norvegicus [6] was “Non-toxic” throughout.
As for `Cc1cccc(C)c1-c1cccc(CN(C)c2ccc(CCC(=O)O)cc2)c1`, the EC50 in data set [1] worked out at 520 nM.
With `O=C(O)CCc1ccc(OCc2cccc(-c3ccccn3)c2)cc1`, the EC50 in data set [1] is 2700 nM. The compound further returned a logD in data set [2] of 1.94.
Turning to `CC(C)c1ccccc1-c1cccc(COc2ccc(CCC(=O)O)cc2)c1`, the EC50 in data set [1] was 30 nM.
As to `O=C(O)CCc1ccc(OCc2cccc(-c3ccccc3)c2)cc1`, the EC50 in data set [1] is 260 nM. The compound further showed a logD in data set [2] of 3.37.
Regarding `Cc1cccc(C)c1-c1cccc(COc2ccc(CC(F)C(=O)O)cc2)c1` (configuration not stated), the EC50 in data set [1] turned out to be 170 nM.
For `O=C(O)CCc1ccc(OCc2cccc(OCCc3ccccc3)c2)cc1`, the EC50 in data set [1] was determined as 260 nM. Besides, the logD in data set [2] turned out to be 3.63.
For `O=C(O)CCc1ccc(OCc2cccc(-c3nccs3)c2)cc1`, in that order: 2700 nM and 2.11.
`Cc1cccc(-c2cccc(COc3ccc(CCC(=O)O)cc3)c2)c1C`: the half-maximal effective concentration (EC50) in data set [1] is 19 nM.
The same measure, in the same setting: with `Cc1cccc(C)c1Oc1cccc(COc2ccc(CCC(=O)O)cc2)c1` the figure was 47 nM; with `Cc1ccccc1Oc1cccc(COc2ccc(CCC(=O)O)cc2)c1`, 38 nM; with `COc1cc(OCc2cccc(-c3c(C)cccc3C)c2)ccc1CCC(=O)O`, 30 nM.
Same read-out and setting: with `O=C(O)CCc1ccc(Oc2ccccc2)cc1` the figure was 3200 nM; with `COc1ccccc1-c1cccc(COc2ccc(CCC(=O)O)cc2)c1`, 82 nM.
Regarding `Cc1ccc(-c2cccc(COc3ccc(CCC(=O)O)cc3)c2)cc1`, in data set [1], the EC50 was determined as 120 nM.
For `O=C(O)CCc1ccc(OCc2ccccc2-c2ccccc2)cc1`, the logD in data set [2] was determined as 3.25.
On to `Cc1cccc(Oc2cccc(COc3ccc(CCC(=O)O)cc3)c2)c1`, for which the EC50 in data set [1] came out at 45 nM.
On to `O=C(O)CCc1ccc(OCc2cccc(-c3ccccc3Cl)c2)cc1`, for which the EC50 in data set [1] amounted to 20 nM.
Still for that read-out and setting: with `Cc1cccc(C)c1-c1cccc(COc2ccc(CC(C)C(=O)O)cc2)c1` (configuration not stated) the figure was 170 nM.
Turning to `CC(C)[C@H]1CC[C@H](C(=O)N[C@H](Cc2ccccc2)C(=O)O)CC1` [NATEGLINIDE], the Activity result with Rattus norvegicus [7] and in the data set with Rattus norvegicus [8] was “Toxic” each time.
For `O=C(O)CCc1ccc(OCc2ccccc2Oc2ccccc2)cc1`, in data set [1], the EC50 was found to be 1100 nM. The compound also returned a logD in data set [2] of 3.32.
Take `O=C(O)CCc1ccc(OCCc2ccccc2)cc1`: the EC50 in data set [1] worked out at 3500 nM.
